Measurements reported in paper PMC4254268 (Cellular signalling, 2014).
Values belong to the molecule of their own block, whether it stands above or below them.

Assays:
[1] = Ang-; format: in vitro ADME, rat; conditions: n=3
Outline: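 NRK-52E cells grown to confluence are serum-starved 24 h, then kept 48 h in serum-free or 100 uM glycated albumin (MGA) medium. They are harvested, frozen at −80°C and homogenized in 10 mM HEPES, 125 mM NaCl, 10 μM ZnCl2, pH 7.4, then spun at 100,000g. 125I-Ang-(1-7) (0.5 nM) is incubated with 2 μg supernatant protein for 30 min at 37°C and stopped with ice-cold 1.0% phosphoric acid. Products are separated by isocratic reverse-phase HPLC with flow-through γ detection, identified against 125I standards, and reported as fmol/mg/min (Bradford protein).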

[2] = system: α-SMA in NRK-52E cells; experiment: α-SMA immunofluorescent staining; format: cell-based, rat; conditions: 100 μM MGA 72 h, Ang-(1-7) 100 nM + DAL 10 μM
Outline: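 NRK-52E cells were grown 2 days on chamber slides in 5% FBS medium, then serum-free for 24 h. They were treated 72 h with 100 μM MGA ± test agents and fixed in 2% paraformaldehyde for 15 min. After 0.2% Triton permeabilisation and 3% BSA block, cells were stained overnight at 4°C with mouse anti-α-SMA (1:200), then Alexa Fluor 568 anti-mouse (1:400); nuclei with DAPI. Representative of 3 passages.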

[3] = system: α-SMA in NRK-52E cells; experiment: α-SMA protein expression by Western blot; format: cell-based, rat; conditions: 100 μM MGA 48 h
Outline: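 After 24 h serum starvation, cells received 100 uM MGA ± test agents for 48 h. Triton lysates were run on 10% SDS-PAGE and transferred to PVDF. Blots were probed overnight at 4°C with mouse anti-α-SMA (1:5000), then anti-mouse HRP (1:3000) and chemiluminescence. Membranes were stripped and re-probed for EFα1 (1:3000) as loading control. Densitometry; 3-4 cell passages.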

[4] = system: TGF-β release from NRK-52E cells; experiment: TGF-β release into cell media by ELISA; format: cell-based, rat; conditions: MGA 48 h
Outline: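 Cells were seeded in 12-well plates, kept serum-free for 24 h, then treated with MGA ± test agents; serum-free cells served as controls. Media were collected on ice and TGF-β measured by ELISA (sensitivity 15 pg/ml). Release was expressed as ng/ml.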

[5] = system: NRK-52E cells; experiment: Intracellular angiotensin peptide content by RIA; format: cell-based, rat
Outline: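 Cells were serum-free for 24 h, then given 100 uM MGA for 48 h; pellets were snap-frozen. Pellets were boiled 15 min in water, sonicated, acidified to 0.2% TFA and spun at 20,000g for 20 min at 4°C. Peptides were extracted on C18 (eluted in 80% methanol/0.2% TFA) and blanks subtracted. Ang I, Ang II and Ang-(1-7) were measured by separate RIAs; the Ang-(1-7) RIA also detects Ang-(2-7). Paired t-test versus control.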

[6] = system: NRK-52E cells; experiment: Cell area in immunofluorescent images; format: cell-based, rat; conditions: MGA 48 hours
Outline: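 NRK-52E cells were serum-starved for 24 h, then exposed to MGA for 48 h. Immunofluorescent images were taken. Fields were chosen at random and every cell in each field was measured. Cell area was expressed as % of control cell area.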

[7] = system: NRK-52E cells; experiment: Cellular hypertrophy by 3H-leucine incorporation; format: cell-based, rat; conditions: 100 μM MGA 48 h
Outline: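 Confluent NRK-52E cells were serum-starved for 24 h, then kept 48 h in serum-free medium ± 100 μM MGA and test agents. Cells were pulsed with 0.5 μCi 3H-leucine for the last 24 h at 37°C, washed in PBS and fixed 15 min in ice-cold 10% TCA. After 5% TCA washes, protein was dissolved in 0.05 N NaOH/0.1% SDS at 37°C and counted by scintillation. Triplicate wells; % of control per well; 5 cell passages.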

[8] = system: ERK1/2 in NRK-52E cells; experiment: MGA-induced ERK1/2 phosphorylation by Western blot; format: cell-based, rat; conditions: MGA 48 hours, immunoblot densitometry, n=3
Outline: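 Cells were serum-starved for 24 h, then treated with 100 uM MGA for 48 h. Lysis was in Triton buffer, pH 7.4, with NaVO4, PMSF and leupeptin. 10-50 μg protein was run on 10% SDS-PAGE and transferred to PVDF. Blots were probed overnight at 4°C with anti-phospho-ERK1/2 (1:2000), then stripped and re-probed for total ERK1/2 (1:3000). Detection was HRP chemiluminescence, with densitometry. 3 cell passages.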

[9] = system: ERK1/2 in NRK-52E cells; experiment: TGF-β-induced ERK1/2 phosphorylation by Western blot; format: cell-based, rat; conditions: TGF-β 5 ng/ml, 15 min incubation, n=3
Outline: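 Rat kidney proximal epithelial NRK-52E cells in DMEM/F12 with 5% FBS are serum-starved 24 h, then exposed to TGF-β (5 ng/ml) for 15 min. Lysis is in Triton buffer (100 mM NaCl, 50 mM NaF, 5 mM EDTA, 1% Triton X-100, 50 mM Tris-HCl pH 7.4, plus NaVO4, PMSF, leupeptin), followed by sonication and a 10,000 g spin. 10-50 μg protein is run on 10% SDS-PAGE and blotted to PVDF. Phospho-ERK1/2 is detected by HRP chemiluminescence, then the membrane is stripped and reprobed for total ERK1/2. Bands are quantified by densitometry.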

Metabolism of Ang-(1-7) to Ang-(1-4), MGA cells (abstract) ([1]; supernatant of MGA-treated NRK-52E cells): 175 ± 9 fmol/min/mg protein
Metabolism of Ang-(1-7) to Ang-(1-4), control cells (abstract) ([1]; supernatant of control NRK-52E cells): 115 ± 11 fmol/min/mg protein
Molecule: CC[C@H](C)[C@H](NC(=O)[C@H](Cc1ccc(O)cc1)NC(=O)[C@@H](NC(=O)[C@H](CCCNC(=N)N)NC(=O)[C@@H](N)CC(=O)O)C(C)C)C(=O)N[C@@H](Cc1c[nH]cn1)C(=O)N1CCC[C@H]1C(=O)O [Ang-(1-7), Angiotensin-(1-7)]

Molecule: D-Ala^7-Ang-(1-7) [DAL, reference compound]
Effect of DAL on the inhibition of MGA-induced MT by Ang-(1-7) (α-SMA staining) [2]: appeared to be reversed
Effect of DAL on the inhibition of MGA-induced α-SMA expression by Ang-(1-7) ([3]; Ang-(1-7) 100 nM + DAL 10 μM): blocked

Molecule: MGA: AGE product: BSA incubated with 500 μM methylglyoxal for 24 hours
TGF-β release, MGA alone ([4]; ELISA of media, control 0.4 ± 0.1, n=6): 1.16 ± 0.1 ng/mL
Fold increase of TGF-β release, MGA alone ([4]; vs control): approximately 3 fold
Fold induction of α-SMA protein expression, MGA alone ([3]; vs control cells): 3 fold
Intracellular Ang-(1-7) peptide content ([5]; 100 uM MGA 48 h, RIA, mean ± SEM, n=3, control cells 396 ± 59): 219 ± 54 fmol/mg protein
Intracellular Ang I peptide levels vs control ([5]; 100 uM MGA 48 h, RIA, n=3): not different
Intracellular Ang II peptide levels vs control ([5]; 100 uM MGA 48 h, RIA, n=3): not different
Reduction of intracellular levels of Ang-(1-7) ([5]; MGA exposure 48 hours): approximately 50%
Fold increase of cell area, MGA alone [6]: approximately 4 fold
Cell area, MGA alone ([6]; mean ± SEM n=3): 467 ± 70 % of control
Fold increase of 3H-leucine incorporation, MGA alone [7]: approximately 2 fold
Fold increase in density of phosphorylated ERK 1, MGA alone [8]: 2.5 fold
Fold increase in density of phosphorylated ERK 2, MGA alone [8]: 4 fold

Molecule: TGF-β
ERK1/2 phosphorylation, TGF-β alone [9]: stimulated
